CHRM4 antagonist – antagonists of human muscarinic M4 receptor (CHRM4); P08173; CHO-hM4 cells, ACh EC80, Fluo-8 calcium fluorescence; inhibition, % at 3 µM; hit rate 0.73% among 360,000; AID 624125;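 active means inhibition above its plate's cutoff, the mean inhibition of sample wells plus 3 SD, cut at about 27% in these data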;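 further: 0% = acetylcholine EC80 with DMSO and 100% = DMSO without agonist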
Target sequence (P08173 whole entry, looked up): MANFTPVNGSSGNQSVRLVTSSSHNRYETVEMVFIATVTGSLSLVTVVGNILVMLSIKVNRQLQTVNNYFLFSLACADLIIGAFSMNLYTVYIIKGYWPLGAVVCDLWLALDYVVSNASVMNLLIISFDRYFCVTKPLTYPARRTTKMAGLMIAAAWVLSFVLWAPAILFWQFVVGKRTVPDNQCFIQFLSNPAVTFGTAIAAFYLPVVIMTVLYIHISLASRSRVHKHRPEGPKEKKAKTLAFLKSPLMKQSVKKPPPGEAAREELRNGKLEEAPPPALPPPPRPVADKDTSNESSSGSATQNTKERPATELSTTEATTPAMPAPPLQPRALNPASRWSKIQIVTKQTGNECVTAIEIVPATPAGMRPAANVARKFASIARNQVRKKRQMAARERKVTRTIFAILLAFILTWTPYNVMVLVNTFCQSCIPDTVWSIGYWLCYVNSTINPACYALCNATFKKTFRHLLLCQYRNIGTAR
CHRM5 antagonist – CHRM5 antagonism in calcium assay | P08912 | CHO-hM5 cells, Fluo-8 calcium fluorescence, ACh EC80 | inhibition, % at 3 µM | hit rate 0.59% among 360,000;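 active means inhibition above a per-plate cutoff, the mean of that plate's test compounds plus 3 SD, cut at about 27% in these data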;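 further: 0% = acetylcholine EC80 with DMSO and 100% = DMSO without agonist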
M5 PAM – positive allosteric modulators of human muscarinic M5 receptor. hit rate 0.3% among 360,000. P08912. CHO-K1 hM5, Fluo-8 calcium, ACh EC20 PAM; 0% = ACh EC20, 100% = ACh EC100. AID 624038. activation, % at 3 µM;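 active means activation above the run cutoff, the mean activation of all test compounds plus 3 SD, cut at about 18% in these data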
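system = human M5 receptor in CHO-K1 cells | compound = one concentration, 3 µM final (nominal) | schedule = Post-acetylcholine fluorescence recording 140 s | signal = Fluo-8 calcium dye fluorescence, kinetic read | benchmarks = low control EC20 acetylcholine (0%), high control EC100 acetylcholine (100%) | repeats = singlicate, one well per test compound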
CHRM4 agonist – CHRM4 agonism in calcium assay; P08173; CHO-K1 hM4/Gqi5, Fluo-8 calcium fluorescence; vehicle 0%, full acetylcholine response 100%; activation, % at 3 µM; hit rate 0.14% among 360,000;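 active means activation above the run mean over all test wells plus 3 SD, cut at about 32% in these data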;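 further: peak over basal fluorescence ratio per well then scaled between controls; 0% = DMSO wells and 100% = acetylcholine at EC100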
CHRM4 PAM – potentiates acetylcholine response at human M4 receptor; P08173; CHO-K1 hM4/Gqi5, Fluo-8 calcium fluorescence, ACh EC20; 0% = ACh EC20, 100% = maximal ACh; activation, % at 3 µM; hit rate 0.4% among 360,000; AID 624126;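 active means activation above its plate's cutoff, the mean activation of sample wells plus 3 SD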
M5 ag – agonists of human muscarinic M5 receptor (CHRM5); P08912; CHO-K1 hM5 cells, Fluo-8 calcium fluorescence; 0% DMSO wells, 100% maximal acetylcholine response; activation, % at 3 µM; hit rate 0.19% among 360,000; AID 624037;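 active means activation above the run's mean over test compounds plus 3 SD, cut at about 23% in these data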;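 further: signal is peak over basal fluorescence ratio across the kinetic read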
* marks the source's active call; other numbers are inactive results. A selection: hits, their analogues and other compounds. The true share with any hit is near 1.8%.

SMILES	CHRM4 antagonist	CHRM5 antagonist	M5 PAM	CHRM4 agonist	CHRM4 PAM	M5 ag
Oc1cc(-n2cccn2)c(O)cc1-n1cccn1	5	15	-5	1	-5	-3
COC(=O)[C@@H]1C[C@@]2(O)[C@H](O)[C@H](O)[C@H](O)C[C@H]2N1Cc1cc(F)ccc1F	-2	-6	0	2	28*	5
CCOc1ccc(C/C(O)=C2\C(=O)CC(C)(C)CC2=NCC(=O)O)cc1OCC	1	8	0	0	3	0
Nc1ccc2cc3[nH]c4cc(N)ccc4c3nc2c1	32*	68*	-27	21	-4	101*
O=C(Nc1ccccc1Cl)c1cc(S(=O)(=O)N2CCOCC2)cs1	3	0	-1	2	0	-3
C#Cc1ccc([C@H]2C=C(C(=O)NC3CC3)O[C@@H](OCC)[C@@H]2CCCO)cc1	2	13	2	1	4	2
c1cc2c3c(cccc3c1)C(N1CCOCC1)=N2	-1	12	9	1	-7	-5
O=C(NC(=S)Nc1ccc2oc(=O)ccc2c1)c1cccc(Cl)c1	-6	-21	9	2	6	-2
O=c1c2cccnc2n(-c2ccccc2)n1Cc1c(Cl)cccc1Cl	-3	12	-3	1	7	-2
O=C(C(=O)N1CCN(CCN2CCOCC2)CC1)c1ccccc1	4	7	-2	1	13	-2
CCCSc1ccc([C@H]2N[C@@](C)(C(=O)OC)[C@H]3C(=O)N(C)C(=O)[C@@H]23)cc1OC	-5	-2	9	2	9	3
Cc1ccc(NC(=O)c2cc(C(=O)c3cc(Cl)ccc3O)cn(-c3ccc(C)cc3)c2=O)cc1	-17	-3	2	2	5	-5
Cc1ccc(C(C)C)c(OCC(=O)NCC(c2cccs2)N2CCOCC2)c1 (configuration not stated)	-10	12	-4	2	0	-4
COc1ccc(C(C#N)=C2C=CC(=NO)C=C2)cc1	5	-2	-2	1	-11	0
Nc1nnnn1N=C1CCCCC1	-9	7	29*	1	-1	-1
Nc1c(C(=O)CSc2n[nH]c(-c3ccccc3Br)n2)c(=O)[nH]c(=O)n1C1CC1	0	0	-1	0	1	0
CC(C)(C)OC(=O)NCCCCCNC(=O)c1nc[nH]c1C(=O)NCc1ccc(CNC(=O)OC(C)(C)C)cc1	54*	33*	-38	34*	-17	2
O=S(=O)(NCC1CCCO1)c1ccc(Cl)cc1 (configuration not stated)	8	12	-4	1	3	0
CN(C)CCNC(=O)C(c1ccccc1)c1ccccc1	-4	11	-8	1	-5	-20
Cc1ccc(C(C)C)cc1OCC(=O)NNC(=O)Nc1ccccc1	61*	0	-4	4	-16	-6
CCn1cnc2c1c(=O)[nH]c(=O)n2Cc1ccccc1	-13	-1	3	1	3	-2
OCC1(CCOc2ccccc2)CCN(Cc2nc3ccc(F)cc3[nH]2)CC1	-2	5	-6	3	3	-3
O=C(NCCC1=CCCCC1)C(=O)NCc1ccncc1	-12	-13	1	2	21*	-11
CC(OC(=O)CCN=C1NS(=O)(=O)c2ccccc21)C(=O)Nc1ccc(S(N)(=O)=O)cc1 (configuration not stated)	-8	6	-5	1	5	1
Cc1nc(NC(=O)c2ccc(Br)o2)ccc1Br	-5	2	6	0	16*	0
SMILES	CHRM4 antagonist	CHRM5 antagonist	M5 PAM	CHRM4 agonist	CHRM4 PAM	M5 ag
N/C(=N\OC(=O)CC1CCCCC1)c1ccc(Cl)cc1	6	7	1	0	0	-4
CC(C)CCNC(=O)NC(=O)COc1ncnc2sccc12	-2	-16	13	0	15	7
COc1cc(/C=C2\CC/C(=C\c3ccc(OCCO)c(OC)c3)C2=O)ccc1OCCO	6	26	-17	10	-10	55*
CCSc1nc(-c2ccco2)ccc1C#N	-15	-3	46*	1	8	-6
CCCn1c(-c2ccncc2)n[nH]c1=S	-4	-1	22*	2	7	1
CCOC(=O)Nc1ccc2c(c1)N(C(=O)CN(CC)CC)c1ccccc1CC2	32*	3	-26	-1	-12	-27
CSc1nc2ccccc2n1Cc1c(Cl)cccc1Cl	-2	10	21*	1	-12	-12
Cc1ccc(N(Cc2cc(=O)[nH]c3ccccc23)C(=O)C(C)C)c(C)c1	46*	6	0	-1	-11	0
O=C(CCl)NC(Cc1ccccc1)C(=O)OCC(=O)c1ccc(-c2ccccc2)cc1 (configuration not stated)	27*	14	-35	9	-11	-8
CC(=O)C1=C(O)C(=O)N(c2ccc(C(=O)O)cc2)C1c1ccc([N+](=O)[O-])cc1 (configuration not stated)	5	10	-3	0	2	-2
CCOC(=O)C1CCC(CNCc2ccccc2C)CC1 (configuration not stated)	34*	0	-8	2	-24	-17
CCCCNC(=O)C1c2ccccc2OCC(=O)N1Cc1ccccc1 (configuration not stated)	-11	-16	12	1	23*	1
c1ccc(Nc2nc(-c3ccncc3)nc3ccccc23)cc1	0	1	-4	0	0	0
CCOC(=O)C1(CCOc2ccccc2)CCN(Cc2ccc(O)cc2)CC1	-5	28*	-34	9	-14	-20
COc1ccccc1-c1noc(CCC(=O)Nc2cccnc2)n1	-1	6	-2	3	-4	3
CC(Oc1ccc(Br)cc1)C(=O)NNC(=O)CCN1CCN(c2ccccc2)CC1 (configuration not stated)	-11	4	1	1	9	-2
Cc1ccc(S(=O)(=O)c2cnc(-c3ccccc3)nc2N2CCN(C)CC2)cc1	3	4	7	1	-6	2
S=C(NCc1ccc(Cl)cc1)Nc1ccccc1	-9	10	-4	11	-5	2
COc1cc2c3c(c1)C(C)=CC(C)(C)N3C(=O)C2=O	3	8	-5	0	3	36*
COc1cc(OC)c(/C=N/NC(=O)Cn2nc([N+](=O)[O-])cc2C)c(OC)c1	-15	-3	4	1	12*	0
C=CCNC(=O)Nc1ccc2nc(C)sc2c1	1	-8	7	3	11	1

Compound activity as filed in PubChem BioAssay.
